Activity calls are given as the source filed them. No cut-off for these calls is given here.
Tests used:
[1] = (§1) Cytotoxicity against paclitaxel-sensitive human KB3-1 cells assessed as decrease in cell viability after 72 hrs by neutral red dye assay; assay type: functional, cell-based; details: KB 3-1, 72 h
Method in brief: (§2)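 KB-3-1 head and neck cancer cells kept in D-MEM/F12 with 10% FBS, penicillin/streptomycin, 2 mM L-glutamine, 37 °C, 5% CO2. Seeded 20,000 cells/well, adhered 24 h, then given varying concentrations in triplicate for 72 h. Viable cells took up neutral red (50 μg/ml, 30 min); dye dissolved in 0.5 N HCl with 35% ethanol, absorbance 570 nm.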

KB 3-1 = assay: as §1; assay type: functional, cell-based; method in brief: as §2
KB-V1 = assay: Cytotoxicity against paclitaxel-resistant human KBV1 cells assessed as decrease in cell viability after 72 hrs by neutral red dye assay; assay type: functional, cell-based
Method in brief: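 KB-V1 cells grown in D-MEM/F12 with 10% FBS, penicillin/streptomycin, 2 mM L-glutamine and vinblastine (1 μg/ml), 37 °C, 5% CO2. Plated at 20,000 cells/well, adhered 24 h, treated with graded concentrations in triplicate for 72 h; neutral red (50 μg/ml, 30 min) uptake, dye extracted in acidic ethanol, read at 570 nm.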

HUVEC [2] = assay: Cytotoxicity against HUVEC assessed as decrease in cell viability after 72 hrs by neutral red dye assay; assay type: cell-based; details: human
Method in brief: (§3)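 HUVECs cultured overnight with or without TPA (100 nM phorbol ester) to induce tissue factor, then plated 20,000 cells/well, adhered 24 h, and exposed to graded drug concentrations for 72 h in triplicate. Viability read by neutral red uptake (50 μg/ml, 30 min, 37 °C), PBS washes, dye extracted in 0.5 N HCl/35% ethanol, absorbance at 570 nm.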

HUVEC [3] = assay: Cytotoxicity against TPA-treated HUVEC assessed as decrease in cell viability after 72 hrs by neutral red dye assay; assay type: cell-based; details: human; method in brief: as §3

CC(=O)O[C@H]1C(=O)[C@]2(C)[C@@H](OC(=O)CCC(=O)N[C@@H](Cc3ccccc3)C(=O)N[C@@H](Cc3ccccc3)C(=O)N[C@@H](CCCNC(=N)N)C(=O)CCl)C[C@H]3OC[C@@]3(OC(C)=O)[C@H]2[C@H](OC(=O)c2ccccc2)[C@]2(O)C[C@H](OC(=O)[C@H](O)[C@@H](NC(=O)c3ccccc3)c3ccccc3)C(C)=C1C2(C)C
IC50 [1]: 130 nM | Activity (KB 3-1): Dose-dependent effect | Activity (KB-V1): inactive

CC(=O)O[C@H]1C(=O)[C@@]2(C)[C@H]([C@H](OC(=O)c3ccccc3)[C@]3(O)C[C@H](OC(=O)[C@H](O)[C@@H](NC(=O)c4ccccc4)c4ccccc4)C(C)=C1C3(C)C)[C@]1(OC(C)=O)CO[C@@H]1C[C@@H]2O [PACLITAXEL]
IC50 [1]: 1.2 nM | Activity (KB-V1): inactive | Activity (HUVEC [2]): Active | Activity (HUVEC [3]): Active

CC(=O)O[C@H]1C(=O)[C@@]2(C)[C@H]([C@H](OC(=O)c3ccccc3)[C@]3(O)C[C@H](OC(=O)[C@H](OC(=O)CCC(=O)N[C@@H](Cc4ccccc4)C(=O)N[C@@H](Cc4ccccc4)C(=O)N[C@@H](CCCNC(=N)N)C(=O)CCl)[C@@H](NC(=O)c4ccccc4)c4ccccc4)C(C)=C1C3(C)C)[C@]1(OC(C)=O)CO[C@@H]1C[C@@H]2O
IC50 [1]: 12 nM | Activity (KB 3-1): Dose-dependent effect | Activity (KB-V1): inactive | Activity (HUVEC [3]): Not Active

Source: ChEMBL document CHEMBL1156152, “Targeted delivery of paclitaxel to tumor cells: synthesis and in vitro evaluation” (J Med Chem, 2010)
